# Beta apoptosis – inhibitors of cytokine-induced beta cell apoptosis, primary screen, luminescence. AID 435005, 2010. hit rate 0.8% among 300,000. INS-1E cytokine-induced death, ATP luminescence, 48 h; percent of positive-control rescue, neutral wells zero. protection from apoptosis, % (concentration not given with the values);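 active = Every replicate reaches about 75%, or at least half do and their mean reaches it too, limit read from the data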;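 note: 0% = cytokine-treated negative control wells and 100% = positive control rescue; higher means more ATP so stronger rescue from cytokine killing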
# PREPL inh – PREPL enzyme inhibitors, primary screen, biochemical, fluorescence polarization | Prolyl endopeptidase-like (Homo sapiens), Q4J6C6 | recombinant PREPL, fluorescence polarization activity-based probe | inhibition, % at 5.96 µM | hit rate 0.68% among 320,000; in the data active = inhibition above about 43%;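 note: 0% = enzyme with DMSO and 100% = wells lacking enzyme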
# Target sequence (Q4J6C6 whole entry, looked up): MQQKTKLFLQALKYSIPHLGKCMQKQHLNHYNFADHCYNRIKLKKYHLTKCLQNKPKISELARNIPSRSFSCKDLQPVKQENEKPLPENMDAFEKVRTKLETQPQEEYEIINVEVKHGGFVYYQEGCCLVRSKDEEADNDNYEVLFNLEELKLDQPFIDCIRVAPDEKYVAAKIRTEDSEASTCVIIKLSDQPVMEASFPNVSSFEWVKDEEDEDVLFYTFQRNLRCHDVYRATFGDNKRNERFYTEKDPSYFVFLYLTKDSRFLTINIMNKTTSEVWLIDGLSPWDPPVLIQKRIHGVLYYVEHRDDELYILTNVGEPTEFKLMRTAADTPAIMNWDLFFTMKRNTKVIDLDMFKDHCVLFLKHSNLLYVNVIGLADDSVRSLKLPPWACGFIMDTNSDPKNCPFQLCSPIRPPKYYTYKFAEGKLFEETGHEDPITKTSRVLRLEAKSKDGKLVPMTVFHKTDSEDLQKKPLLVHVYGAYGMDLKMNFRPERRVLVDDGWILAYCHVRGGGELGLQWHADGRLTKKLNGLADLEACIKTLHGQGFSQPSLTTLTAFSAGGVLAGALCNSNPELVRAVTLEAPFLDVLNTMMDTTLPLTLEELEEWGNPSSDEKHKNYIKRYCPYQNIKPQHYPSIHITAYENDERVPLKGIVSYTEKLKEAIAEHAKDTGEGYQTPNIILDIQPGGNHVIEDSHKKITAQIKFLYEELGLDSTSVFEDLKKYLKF
# T cruzi repl – inhibitors of intracellular T. cruzi growth, primary screen, luminescence, NIH3T3 host cells; T. cruzi beta-gal in NIH3T3, 90 h; inhibition, % (test concentration not listed); hit rate 1.4% among 300,000; AID 1885, 2009;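 active = mean inhibition across valid replicates above about 55%, limit read from the data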;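 note: signal also drops with host cell toxicity which is not excluded here; 0% = plate median of DMSO wells and 100% = zero luminescence signal; higher percent means less beta-gal luminescence so fewer parasites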
#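 compound dosing = single 50 nL compound addition per well in DMSO | material = NIH/3T3 host cells with β-galactosidase reporter T. cruzi | input = 5,000 host fibroblasts per well | timing = ≥90 h infection period, 3 h prior cell attachment | read-out basis = percent inhibition of parasite-derived β-gal signal | detection = GalScreen β-gal luminescence, detergent lysis, 60 min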
# CSC inhib – cancer stem cell viability inhibitors, primary screen, luminescence. cancer stem cell-like cells viability. inhibition, % at 7.5 µM. hit rate 1.1% among 300,000. AID 2717, 2010; in the data active = inhibition above about 75%; tested in HMLE shEcad cells
# NR3A LBD binder – binders of NR3A ligand-binding domain, primary screen, biophysical, differential scanning fluorimetry, uHTS; hit rate 2.5% among 340,000; AID 1259313, 2017; NR3A LBD differential scanning fluorimetry, Tm shift; 0% = protein alone, 100% = glycine-bound protein; Glutamate receptor ionotropic, NMDA 3A (GRIN3A) ligand-binding domain; Tm shift relative to glycine control, % at 25 µM;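 active = melting temperature shift of at least 10% of the positive control shift, at one fixed dose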
# CHOP inh – inhibitors of CHOP promoter induction, primary screen, cell-based, unfolded protein response, luciferase reporter; CHO-K1 CHOP-promoter luciferase, tunicamycin-induced, 15-18 h; hit rate 3.8% among 220,000; AID 2732, 2010; inhibition, % at 10 µM;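 active = compounds that reduced the stress-induced luciferase reporter signal by more than about 70% of percent inhibition, limit read from the data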;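 note: 0% = tunicamycin plus vehicle and 100% = wells without tunicamycin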
# Active calls of the source: *; nt = no result shown. Only some compounds are listed: those with a hit (about 6.7% of all), similar ones and a draw of the others.
SMILES,Beta apoptosis,PREPL inh,T cruzi repl,CSC inhib,NR3A LBD binder,CHOP inh
O=C(c1cc([N+](=O)[O-])[nH]n1)N1CCSCC1,0,2,-7,-18,-2,-8
Cc1nn(-c2ccccc2)c(C)c1/C=N/NC(=O)CSc1nnc(SCc2cccc3ccccc23)s1,1,-19,21,-1,16*,38
O=C(/C=C/c1ccccc1)NC(=S)Nc1ccc(N2CCOCC2)c(Cl)c1,-3,12,1,nt,-1,52
O=C(Nc1ccc(-c2cn3ccsc3n2)cc1)C1COc2ccccc2O1 (configuration not stated),-2,26,7,19,24*,27
OCCC1CN(Cc2cccc(C(F)(F)F)c2)CCN1Cc1ccccc1 (configuration not stated),0,18,55*,18,1,-4
CC(=O)c1cccc(NC(=O)C(C)OC(=O)CCc2nc3ccccc3c(=O)[nH]2)c1 (configuration not stated),-3,7,nt,-15,-1,nt
Cc1ccc(/C=C/C(=O)Nc2ccncc2)o1,2,11,-2,9,-2,14
C/C(=N\NC(=O)c1cc(-c2cccs2)nc2ccccc12)c1ccccn1,102*,2,36,136*,-12,50
Cc1ccc(NC(=O)C(c2ccccc2)c2ccccc2)c(O)c1,2,-12,-17,-9,-4,nt
O=C(c1ccco1)c1coc2c1cc(O)c1ccccc12,100*,3,-18,52,1,-55
CC(=O)c1c(C)[nH]c2ccccc2c1=O,4,23,1,16,0,-17
COc1cc(N=c2ssnc2Cl)cc(OC)c1OC,5,-2,-10,5,5,94*
CC(=O)Nc1ccc(S(=O)(=O)N(C)c2ccccc2)cc1,3,5,7,26,0,7
Cc1cc(C)c(C(=O)C2OC(=O)C(C)(C)C(=O)C2(C)C)c(C)c1 (configuration not stated),nt,-1,-8,-17,-5,50
C=CCn1c2ccccc2c(=O)c2cc(C#Cc3ccccn3)ccc21,8,1,nt,76*,-13,nt
c1ccc(-c2cn(-c3ccccc3)c3[n+]2CCS3)cc1,53,3,68*,0,-1,16
CCOc1cccc(/C=N/Nc2nc(N3CCCC3)nc(N3CCCC3)n2)c1O,3,50*,12,8,-5,28
CS(=O)(=O)N(CCc1ccccc1)CC(=O)N1CCc2ccccc2C1,-1,-27,3,-19,1,10
COc1ccc(-c2csc(NC(=S)NC(=O)c3ccccc3)n2)cc1Br,nt,6,40,nt,40*,-26
CSc1nc2ccc3nc(NC(=O)c4ccc(Cl)s4)sc3c2s1,3,7,-25,-1,21*,66
Cc1cccc(NC(=S)N2CCC(NC(=O)c3cccc(F)c3)CC2)c1,1,1,-5,-12,0,nt
Cc1ccc(NS(=O)(=O)c2ccc(Cl)c(NC(=S)NC(=O)C3CCCCC3)c2)cc1Cl,102*,-4,43,106*,33*,96*
COc1ccc(CC(=O)NNC(=O)c2cnccn2)cc1,-8,4,-2,1,1,9
Cc1ccccc1CN1CCN(S(=O)(=O)c2ccc(F)cc2)CC1,-4,-10,17,-9,0,88*
CCCCCCCC(=O)Nc1cc(C(=O)NCCC)ccc1N1CCC2(CC1)CC(c1ccccc1)=NO2,nt,42,57*,8,-3,nt
